Values after ≈ are worked out from the molar mass of the structure shown. Active and inactive are the calls of the source. No cut-off for these calls is given here.
Key:
[1] = tested on: MCF7; assay: Cytotoxicity against human MCF7 after 3 days by SRB assay; type: functional, cell-based; details: MCF7, 72 h
[2] = tested on: SF-268; assay: cells; type: functional, cell-based; details: Homo sapiens, SF-268, 72 h
[3] = tested on: NCI-H460; assay: Cytotoxicity against human H460 after 3 days by SRB assay; type: functional, cell-based; details: NCI-H460, 72 h
[4] = (§1) Toxicity in brine shrimp; type: organism-based; details: artemia, in vivo
In short: (§2)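 Brine shrimp lethality. LC50 in μg/mL, taken from single experiments with four concentrations, each run in triplicate.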

[5] = organism: Rattus norvegicus; assay: Displacement of […] from GABAA in rat cerebral cortical at 10 uM
In short: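 Rat cerebral cortex membranes (sucrose homogenate, differential centrifugation, washed in 50 mM sodium phosphate/200 mM NaCl pH 7.4). Duplicate wells, 500 μL final volume: 50 μg protein, test compound 10 μM, 5.0 μM GABA, 2.0 nM [35S]TBPS. Nonspecific binding defined with 200 μM picrotoxin. Incubation 1 h at rt, then GF/B vacuum filtration and scintillation counting. Net change versus basal is reported as % of 10 μM allopregnanolone.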

[6] = tested on: Micrococcus luteus; assay: Antimicrobial activity against Micrococcus luteus after 3 days; type: functional; details: 72 h
[7] = tested on: Mycolicibacterium smegmatis; assay: Antimicrobial activity against Mycobacterium smegmatis after 3 days; type: functional; details: 72 h
[8] = organism: Rattus norvegicus; assay: Displacement of [3H]flunitrazepam from GABAA in rat cerebral cortical 10 uM
In short: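 Rat cortical membrane homogenate in 50 mM sodium phosphate/200 mM NaCl pH 7.4. Duplicates, 500 μL final volume: 50 μg protein, test compound 10 μM, 1.0 μM GABA, 1.0 nM [3H]flunitrazepam. Nonspecific binding defined with 10 μM clonazepam. After 1 h at rt, filtered over PEI-soaked GF/B and counted. Net binding change versus basal is given as % of the 10 μM allopregnanolone response.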

[9] = tested on: Saccharomyces cerevisiae; assay: Antimicrobial activity against Saccharomyces cerevisiae after 3 days; type: functional; details: 72 h
[10] = tested on: Aspergillus niger; assay: Antimicrobial activity against Aspergillus niger after 3 days; type: functional; details: 72 h
[11] = tested on: Artemia; assay: as §1; type: organism-based; details: in vivo; in short: as §2

CC[C@@]1(O)C(=O)OCc2c1cc1n(c2=O)Cc2cc3ccccc3nc2-1 [CAMPTOTHECIN]
EC50 [1]: 72 nM
EC50 [2]: 59 nM
EC50 [3]: 6.9 nM

COc1c2c(cc3c1-c1ccc(OC)c(=O)cc1[C@@H](NC(C)=O)CC3)OCO2
EC50 [1]: 61 nM
LC50 [4]: 7.7 µg/mL (≈ 20.1 µM)
Activity [5]: 50%
MIC [6]: > 500 µg/mL
MIC [7]: > 500 µg/mL
EC50 [2]: 97 nM
Activity [8]: 50%
MIC [9]: > 500 µg/mL
MIC [10]: > 500 µg/mL
EC50 [3]: 59 nM

COc1cc2c(c(OC)c1OC)-c1ccc(OC)c(=O)cc1[C@@H](NC(C)=O)CC2 (stereo in doubt) [COLCHICINE]
LC50 [11]: 2.8 µg/mL (≈ 7.01 µM)

COC1=C[C@@H]2C3=C([C@@H]2C1=O)[C@@H](NC(C)=O)CCc1cc(OC)c(OC)c(OC)c13
EC50 [1]: 1500 nM
LC50 [4]: 74.6 µg/mL (≈ 187 µM)
MIC [6]: > 500 µg/mL
MIC [7]: > 500 µg/mL
EC50 [2]: 3200 nM
MIC [9]: > 500 µg/mL
MIC [10]: > 500 µg/mL
EC50 [3]: 2100 nM

CN[C@H]1CCc2cc(O)c(OC)c(OC)c2-c2ccc(OC)c(=O)cc21
EC50 [1]: 790 nM
LC50 [4]: 71.5 µg/mL (≈ 200 µM)
MIC [6]: > 500 µg/mL
MIC [7]: > 500 µg/mL
EC50 [2]: 3200 nM
MIC [9]: > 500 µg/mL
MIC [10]: > 500 µg/mL
EC50 [3]: 1100 nM

CN[C@H]1CCc2cc(O)c(O)c(OC)c2-c2ccc(OC)c(=O)cc21
EC50 [1]: 130000 nM
LC50 [4]: 88.2 µg/mL (≈ 257 µM)
MIC [6]: > 500 µg/mL
MIC [7]: > 500 µg/mL
EC50 [2]: 80200 nM
MIC [9]: > 500 µg/mL
MIC [10]: > 500 µg/mL
EC50 [3]: 216000 nM

CC(=O)[C@H]1CC[C@H]2[C@@H]3CC[C@H]4C[C@H](O)CC[C@]4(C)[C@H]3CC[C@]12C
Activity [5]: Active
Activity [8]: Active

COc1cc2c(c(OC)c1OC)-c1ccc(OC)c(=O)cc1[C@@H](NC(C)=O)CC2 (stereo in doubt; 1) [COLCHICINE]
EC50 [1]: 16 nM
LC50 [4]: 3.7 µg/mL (≈ 9.26 µM)
MIC [6]: > 500 µg/mL
MIC [7]: > 500 µg/mL
EC50 [2]: 25 nM
MIC [9]: > 500 µg/mL
MIC [10]: > 500 µg/mL
EC50 [3]: 30 nM

COC1=C2c3ccc(OC)c(=O)cc3[C@H]3CC4(C)N3C24C=C(O)C1=O (stereo not given in full) [DEMECOLCINONE]
EC50 [1]: 28700 nM
LC50 [4]: 79.3 µg/mL (≈ 234 µM)
MIC [6]: > 500 µg/mL
MIC [7]: > 500 µg/mL
EC50 [2]: 28400 nM
MIC [9]: > 500 µg/mL
MIC [10]: > 500 µg/mL
EC50 [3]: 31300 nM

COc1ccc2c(c1O)[C@@H](NC(C)=O)CCc1cc(OC)c(OC)c(OC)c1-2
EC50 [1]: 200 nM
LC50 [4]: 48.8 µg/mL (≈ 126 µM)
Activity [5]: 50%
MIC [6]: > 500 µg/mL
MIC [7]: > 500 µg/mL
EC50 [2]: 370 nM
Activity [8]: 50%
MIC [9]: > 500 µg/mL
MIC [10]: > 500 µg/mL
EC50 [3]: 260 nM

COc1c(O)cc2c(c1OC)-c1ccc(OC)c(=O)cc1[C@@H](NC(C)=O)CC2 [3-DESMETHYLCOLCHICIN]
LC50 [4]: 74.6 µg/mL (≈ 194 µM)

CN[C@H]1CCc2cc(OC)c(OC)c(OC)c2-c2ccc(OC)c(=O)cc21 [DEMECOLCINE]
EC50 [1]: 600 nM
LC50 [4]: 61 µg/mL (≈ 164 µM)
MIC [6]: > 500 µg/mL
MIC [7]: > 500 µg/mL
EC50 [2]: 6200 nM
MIC [9]: > 500 µg/mL
MIC [10]: > 500 µg/mL
EC50 [3]: 690 nM

— ChEMBL document CHEMBL1142575, “New colchicinoids from a native Jordanian meadow saffron, colchicum brachyphyllum: isolation of the first naturally occurring dextrorotatory colchicinoid” (J Nat Prod, 2005)
